The text below walks through data of ChEMBL document CHEMBL1955833, “Wnt inhibition correlates with human embryonic stem cell cardiomyogenesis: a structure-activity relationship study based on inhibitors for the Wnt response” (J Med Chem, 2012).

Calls of active or inactive are those of the source. No cut-off for these calls is given here.

A short description of data set [1]: Inhibition of beta-catenin-dependent canonical Wnt3 pathway in human HEK293T cells by luciferase reporter gene assay. To be noted: HEK-293T. The class given is cell-based. In general terms: Reporter assays use an easily measured gene product as a stand-in for the process of interest.
A short description of data set [2]: Inhibition of beta-catenin-dependent canonical Wnt3A pathway in human HEK293T cells at 1 uM by luciferase reporter gene assay. It is filed as cell-based. To be noted: HEK-293T. An outline of the steps:
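HEK293T cells transiently co-transfected with Super(8x)TOPflash (TCF-firefly luciferase), TK-Renilla luciferase for normalization, and a Wnt3A-expressing vector to activate the pathway. Compounds tested at a single concentration of 1 μM, alongside untreated and DMSO vehicle controls. Firefly signal normalized to Renilla.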

The subject of data set [3] is HEK-293T. The data set can be described thus: Inhibition of human recombinant TGFbeta2-induced Smad signaling in HEK293T cells at 0.01 to 5 uM by luciferase reporter gene assay. It is filed as cell-based. Summed up:
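HEK293T cells carrying a SMAD response element reporter were stimulated with human recombinant TGFβ2. Compounds were incubated at 0.01, 0.1, 1 and 5 μM. Percent inhibition of the SMAD response was calculated relative to DMSO vehicle controls.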

Data set [4] in a line: Chemical stability in phosphate buffer pH 7.4 at 10 uM after 30 hrs by HPLC analysis. The class given is physicochemical. To be noted: pH 7.4, 30 h. Summed up: (§1)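 Degradation followed by HPLC, and half-life determined where degradation occurred.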
In data set [5] the test system is H9. The data set can be described thus: Cardiogenic activity in human H9 cells after 14 days by MYH6-mCherry reporter gene assay relative to 4-[(1R,2S,6R,7S)-3,5-dioxo-4-azatricyclo[5.2.1.0~2,6~]dec-8-en-4-yl]-N-quinolin-8-ylbenzamide. It is filed as functional. An outline of the steps: (§2)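 hESC embryoid bodies grown to day 4, dissociated to single cells and plated in 384-well format with serial compound dilutions. At day 10 switched to serum-free medium with T3. At day 14 moved to PBS and imaged for red fluorescence. Total area and intensity of the MYH6-mCherry reporter were quantified per well and expressed as percent cardiogenesis, with the reference set to 100% at its maximum.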

The subject of data set [6] is HEK-293T. In words: Cytotoxicity against human HEK293T cells at 0.2 to 20 uM after 24 hrs by alamar blue assay. The class given is cell-based. On the technique in general: Resazurin is reduced to fluorescent resorufin, in cell work by metabolically active cells.
Data set [7] in a line: Cardiogenic activity in human embryonic stem cells at 2.5 uM by MYH6 reporter gene assay relative to control. It is filed as functional, Embryonic stem cell.
Another data set deals with Embryonic stem cell. The data set can be described thus: Cardiogenic activity in human embryonic stem cells at 50 uM by MYH6 reporter gene assay relative to control. The class given is functional, cell-based.
A short description of data set [8]: Cardiogenic activity in human embryonic stem cells at 2 uM by MYH6 reporter gene assay relative to control. The class given is functional, Embryonic stem cell.
For data set [9], the system named is H9. In words: Cardiogenic activity in human H9 cells at 10 uM after 14 days by MYH6-mCherry reporter gene assay relative to 4-[(1R,2S,6R,7S)-3,5-dioxo-4-azatricyclo[5.2.1.0~2,6~]dec-8-en-4-yl]-N-quinolin-8-ylbenzamide. The class given is functional. An outline of the steps: as §2
For data set [10], the system named is H9. In words: Cardiogenic activity in human H9 cells at < 0.15 uM after 14 days by MYH6-mCherry reporter gene assay relative to 4-[(1R,2S,6R,7S)-3,5-dioxo-4-azatricyclo[5.2.1.0~2,6~]dec-8-en-4-yl]-N-quinolin-8-ylbenzamide. It is filed as functional, cell-based. Summed up:
as §2

The nature of data set [11]: Half life in phosphate buffer pH 7.4 at 10 uM by HPLC analysis. It is filed as physicochemical. An outline of the steps:
as §1

One may read the IC50 as the point on the concentration scale where inhibition reaches its midpoint. Read a low IC50 as greater potency. As a reminder, the inhibition is the change of the read-out against control, counted positive when it falls. A word on the half-life: it is the time in which the quantity being followed falls by half. The low end stands for fast loss, the high end for slow loss.

For the compound `O=C1[C@@H]2[C@@H]3CC[C@@H](C3)[C@@H]2C(=O)N1[C@H]1CC[C@H](C(=O)Nc2cccnc2)CC1`, in data set [1], the midpoint of inhibition, the IC50, lay at 120 nM. Further, the inhibition in data set [2] is 89%; in the data set on HEK-293T [3] it was below 20%. For the same compound, in data set [4], the Stability result is “Stable”. In the data set on H9 [5], this compound yielded an Activity of 15%.
For `Cc1ccc2nc(NC(=O)CSc3nc4c(c(=O)n3-c3ccc(F)cc3)SCC4)sc2c1`, the Activity entry in the data set on HEK-293T [6] is given as “Non-toxic”. The compound further yielded a half-inhibitory concentration (IC50) in data set [1] of 538 nM. Moreover, the “fold change (FC)” value in data set [7] came to 1000.
As to `COc1ccc(/C=C2/SC(=S)N(CCCC(=O)O)C2=O)cc1OC`, the Activity entry in the data set on HEK-293T [6] is listed as “Non-toxic”. In [1], this compound gave an IC50 of 728 nM. Besides, the result in the data set on Embryonic stem cell was Active.
Take `Oc1nc(-c2ccc(C(F)(F)F)cc2)nc2c1CSCC2`: in data set [8], the “fold change (FC)” value stood at 1000. The Activity entry in the data set with HEK-293T [6] was “Non-toxic”. The half-inhibitory concentration (IC50) in [1] is 51 nM.
With `O=C1[C@@H]2[C@@H]3CC[C@@H](C3)[C@@H]2C(=O)N1[C@H]1CC[C@H](C(=O)Nc2cccc3ccncc23)CC1`, the Activity in the data set on H9 [9] is 24%; in the data set with H9 [5], “Dose-dependent effect”; with H9 [5] (record 2), 25%. Also, it took 93 nM to reach half-maximal inhibition in data set [1] (IC50). For the same compound, the inhibition in [2] was determined as 91%.
`CC(=O)c1ccccc1NC(=O)[C@H]1CC[C@H](N2C(=O)[C@@H]3[C@@H]4CC[C@@H](C4)[C@@H]3C2=O)CC1` gave an IC50 in data set [1] of 6 nM. The inhibition in data set [2] is 91%; in the data set on HEK-293T [3] it was below 20%. For the same compound, the result in the data set on H9 [10] was Active. Further, the Stability entry in [4] is reported as “Stable”. The Activity in the data set with H9 [5] came out at 78%.
In data set [1], `O=C(Nc1ccc(N2C(=O)[C@@H]3[C@@H]4CC[C@@H](C4)[C@@H]3C2=O)cc1)c1cccc2cccnc12` returned an IC50 of 119 nM. This compound showed a half-life at 10 µM in [11] of 3.8 h. For the same compound, the inhibition in data set [2] stood at 91%. Besides, the Activity in the data set on H9 [5] is listed as 1%.
Turning to `O=C(Nc1cccc2cccnc12)c1ccc(N2C(=O)[C@@H]3[C@H](C2=O)[C@@H]2C=C[C@H]3C2)cc1`, the Activity result in the data set on HEK-293T [6] was “Non-toxic”; in the data set on H9 [5], “Dose-dependent effect”. Also, in the data set with HEK-293T [3], the inhibition is below 20%. Besides, the Stability result in data set [4] is listed as “Stable”.
As for `O=C1CCCc2cccc(NC(=O)[C@H]3CC[C@H](N4C(=O)[C@@H]5[C@@H]6CC[C@@H](C6)[C@@H]5C4=O)CC3)c21`, half-maximal inhibition in data set [1] (IC50) was put at 7 nM. Further, the figures for the inhibition (in data set [2]; in the data set on HEK-293T [3]) were 92% and below 20%, respectively. In the data set on H9 [10], the outcome was Active. In the data set on H9 [5], this compound had an Activity of 176%.
